Measured values reported in ChEMBL document CHEMBL2407009, “Rotenoids from Boerhaavia diffusa as potential anti-inflammatory agents” (J Nat Prod, 2013).

Assays:
Rattus norvegicus [1] = test: Antiinflammatory activity in Sprague-Dawley rat assessed as inhibition of carrageenan-induced paw edema at 100 mg/kg, po administered 1 hr before carrageenan challenge measured after 5 hrs relative to control; format: functional
Outline: (§1)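 Female Sprague-Dawley rats (160−180 g), fasted overnight, six per group. Samples suspended in freshly prepared 0.5% hydroxypropyl methyl cellulose, given orally; control group received vehicle (normal saline). 1 h after dosing, 100 μL of 1% carrageenan in saline injected subcutaneously into left hind paw. Paw volume read by plethysmometer before and at 3 and 5 h; edema = final minus basal volume. Mean ± SEM, one-way ANOVA with Dunnett's test versus control.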

Rattus norvegicus [2] = test: Antiinflammatory activity in Sprague-Dawley rat assessed as inhibition of carrageenan-induced paw edema at 50 mg/kg, po administered 1 hr before carrageenan challenge measured after 5 hrs relative to control; format: functional; outline: as §1
Rattus norvegicus [3] = test: Antiinflammatory activity in Sprague-Dawley rat assessed as inhibition of carrageenan-induced paw edema at 100 mg/kg, po administered 1 hr before carrageenan challenge measured after 3 hrs relative to control; format: functional; outline: as §1
Rattus norvegicus [4] = test: Antiinflammatory activity in Sprague-Dawley rat assessed as inhibition of carrageenan-induced paw edema at 50 mg/kg, po administered 1 hr before carrageenan challenge measured after 3 hrs relative to control; format: functional; outline: as §1
Ovis aries = species on record: Ovis aries; test: Selectivity ratio of IC50 for ovine COX1 to IC50 for ovine COX2
Outline: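 Ratio of COX-1 IC50 to COX-2 IC50. Both IC50s come from concentration−inhibition curves in the ovine enzyme kit assay, with PGF2α (from SnCl2 reduction of PGH2) measured by enzyme immunoassay.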

[5] = target: T1, Prostaglandin G/H synthase 1 (Ovis aries, UniProt P05979); test: Inhibition of ovine COX1 assessed as PGF2alpha production by reduction of PGH2 with stannous chloride by enzyme immunoassay
T1 sequence (P05979 whole entry): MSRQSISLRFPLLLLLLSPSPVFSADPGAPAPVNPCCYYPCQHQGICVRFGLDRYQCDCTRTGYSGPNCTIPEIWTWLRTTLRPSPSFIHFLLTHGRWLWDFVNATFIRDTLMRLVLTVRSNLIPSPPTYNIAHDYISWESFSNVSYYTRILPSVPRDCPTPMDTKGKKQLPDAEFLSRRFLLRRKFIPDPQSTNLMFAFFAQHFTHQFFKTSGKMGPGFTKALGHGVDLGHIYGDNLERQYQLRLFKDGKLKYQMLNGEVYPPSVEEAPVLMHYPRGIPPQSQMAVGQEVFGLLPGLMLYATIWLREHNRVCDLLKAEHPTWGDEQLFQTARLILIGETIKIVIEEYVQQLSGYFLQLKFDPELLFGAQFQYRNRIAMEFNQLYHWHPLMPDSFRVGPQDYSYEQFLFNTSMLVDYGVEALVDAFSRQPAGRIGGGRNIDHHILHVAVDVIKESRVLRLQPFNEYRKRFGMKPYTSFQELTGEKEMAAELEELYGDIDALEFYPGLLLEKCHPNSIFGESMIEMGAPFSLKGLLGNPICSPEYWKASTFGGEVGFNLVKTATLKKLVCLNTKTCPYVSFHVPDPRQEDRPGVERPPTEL
Outline: (§2)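 Ovine COX-1 or COX-2 from screening kit used per manufacturer; arachidonic acid substrate, PGH2 reduced by SnCl2 to PGF2α and read by enzyme immunoassay. DMSO stock solutions. Percent inhibition relative to control incubations; IC50 obtained from concentration−inhibition response curves. Means ± SEM, n = 2−3.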

[6] = target: T2, Prostaglandin G/H synthase 2 (Ovis aries, UniProt P79208); test: Inhibition of ovine COX2 assessed as PGF2alpha production by reduction of PGH2 with stannous chloride by enzyme immunoassay; outline: as §2
T2 sequence (P79208 whole entry): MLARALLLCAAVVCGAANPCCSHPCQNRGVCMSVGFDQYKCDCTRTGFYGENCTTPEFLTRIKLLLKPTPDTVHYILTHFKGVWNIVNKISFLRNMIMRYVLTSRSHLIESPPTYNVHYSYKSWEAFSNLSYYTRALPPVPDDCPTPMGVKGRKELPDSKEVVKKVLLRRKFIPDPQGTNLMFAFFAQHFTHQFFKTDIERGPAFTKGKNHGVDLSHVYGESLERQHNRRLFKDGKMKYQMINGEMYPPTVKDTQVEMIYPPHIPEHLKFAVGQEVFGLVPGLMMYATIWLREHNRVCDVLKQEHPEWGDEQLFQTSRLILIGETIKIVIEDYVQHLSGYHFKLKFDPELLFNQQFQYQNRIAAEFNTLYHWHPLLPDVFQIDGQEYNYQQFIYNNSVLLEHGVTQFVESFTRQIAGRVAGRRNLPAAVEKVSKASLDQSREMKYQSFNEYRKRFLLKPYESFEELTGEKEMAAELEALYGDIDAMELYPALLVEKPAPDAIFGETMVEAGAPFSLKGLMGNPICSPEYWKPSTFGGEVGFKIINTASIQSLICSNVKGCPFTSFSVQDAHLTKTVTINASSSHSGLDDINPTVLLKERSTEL

[7] = target: T3, Prostaglandin G/H synthase 1 (Ovis aries) (UniProt P05979); test: Inhibition of ovine COX1 assessed as PGF2alpha production by reduction of PGH2 with stannous chloride at 40 uM by enzyme immunoassay relative to control
T3 sequence (whole entry): T1 sequence (P05979 whole entry)
Outline: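 Ovine COX inhibitor screening kit run per manufacturer. Enzyme converts arachidonic acid to PGH2, which SnCl2 reduces to PGF2α, quantified by enzyme immunoassay. DMSO stocks; final test concentration 40 μM. Percent inhibition calculated against control incubations. Means ± SEM, n = 2−3.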

For `CC(C)Cc1ccc(C(C)C(=O)O)cc1` (centres undefined) [IBUPROFEN], the inhibition in vivo at 100 mg/kg (Rattus norvegicus [1]) was 50.4%, the inhibition in vivo at 50 mg/kg (Rattus norvegicus [2]) was 43.5% and the inhibition in vivo at 100 mg/kg (Rattus norvegicus [3]) was 42.7%. For the same compound, the inhibition in vivo at 50 mg/kg (Rattus norvegicus [4]) was 35.8%.
In the case of `O=c1c2c(oc3cc(O)cc(O)c13)C(O)Oc1cc(O)ccc1-2` (racemic), the Ratio IC50 (Ovis aries) is reported as 0.79, the IC50 [5] is reported as 21.7 µM and the IC50 [6] is reported as 25.5 µM.
Work on `COC1Oc2ccccc2-c2c1oc1cc(O)cc(O)c1c2=O` (racemic) yielded an inhibition [7] of 59.4%.
In the case of `Cc1c(O)cc2oc3c(c(=O)c2c1O)-c1ccc(O)cc1OC3O` (centres undefined) [BOERAVINONE E], the IC50 [5] is reported as 23.9 µM.
Compound `COc1cc(O)c2c(=O)c3c(oc2c1)C(O)Oc1c(O)cccc1-3` (racemic) has an inhibition [7] of 59.9%.
For `COc1c(O)c(C)c(O)c2c(=O)c3c(oc12)C(O)Oc1ccccc1-3` (racemic), the IC50 [5] was 25.9 µM.
Compound `COC1Oc2ccccc2-c2c1oc1cc(O)c(C)c(O)c1c2=O` (centres undefined) [BOERAVINONE A] has an IC50 [5] of 32.9 µM.
With `Cc1c(O)cc2oc3c(c(=O)c2c1O)-c1ccccc1OC3O` (centres undefined) [BOERAVINONE B] the IC50 [5] was 25 µM, the inhibition in vivo at 50 mg/kg (Rattus norvegicus [2]) was 56.7% and the inhibition in vivo at 50 mg/kg (Rattus norvegicus [4]) was 48.3%.
In the case of `COc1c(O)c(C)c(O)c2c(=O)c3c(oc12)C(OC)Oc1ccccc1-3` (racemic), the Ratio IC50 (Ovis aries) is reported as 1.09, the IC50 [5] is reported as 33.1 µM and the IC50 [6] is reported as 31.4 µM.
`COc1cc(O)c2c(c1)O[C@@H]1COc3c(O)cccc3[C@@]1(O)C2=O` (relative stereo) was tested, and the inhibition [7] was 47.2%.
